Screening results deposited in PubChem BioAssay by several laboratories.
The sample as a whole holds a higher share of hits than the screen did.
Lmaj promast: reduces viability of Leishmania major promastigotes. AID 1063. inhibition, % at 10 µM. resazurin fluorescence viability. actives 9% (n = 200,000); in the data active = inhibition above about 50%;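 note: promastigotes grown with compound for 44 hours at 28 °C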
Dynein cargo inh: blocks dynein driven cargo transport along microtubules; z-score, hits read low; actives 0.47% (n = 220,000); AID 1381; 3617.4 mouse cells, GR-EGFP nuclear translocation imaging; test concentration mostly 20 µM; stimulated with dexamethasone, 1 µM; hits give low values;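 active = plate z-score of nuclear minus cytoplasmic receptor signal below a set negative limit, without overly bright fluorescence or cell loss, cut at about -3.5 in these data, passing the limit was not always enough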;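 note: z-score of nuclear minus cytoplasmic ring GR-EGFP intensity difference per well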
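Medium: Induction medium lacking tetracycline, stripped serum | Probe or stimulus: 1.0 µM final dexamethasone stimulus | Schedule: 48 h induction, then 1 h compound, then 30 min agonist, 37 °C | Signal: Automated 10x imaging of fixed Hoechst-stained cells | Evaluation: Per-cell GR-EGFP intensity, nucleus versus surrounding cytoplasmic ring, well-averaged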
T cruzi repl: blocks replication of Trypanosoma cruzi; T. cruzi beta-gal in NIH3T3, luminescence, 90 h; inhibition, % (test concentration not listed); actives 1.4% (n = 300,000); AID 1885;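 active = mean inhibition across valid replicates above about 55%, limit read from the data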;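 note: signal also drops with host cell toxicity which is not excluded here; 0% = plate median of DMSO wells and 100% = zero luminescence signal; higher percent means less beta-gal luminescence so fewer parasites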
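Material: NIH/3T3 host cells with β-galactosidase reporter T. cruzi; Input: 5,000 host fibroblasts per well; Medium: DMEM, 2% fetal bovine serum; Compound: 50 nL DMSO compound solution per well; Schedule: 3 h host attachment, then at least 90 h co-culture; Detection: luminescent β-galactosidase signal after 60 min lysis.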
CHOP UPR activ: activators of apoptotic arm of unfolded protein response (CHOP); CHO-CHOP luciferase reporter, UPR activation, luminescence; percent of tunicamycin response over DMSO baseline; activation, % at 10 µM; actives 0.34% (n = 330,000); AID 449763;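 active = at 10 µM dose, activation of 40% or more, normalized to positive control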;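 note: 100% = tunicamycin at 10 µg/mL and 0% = DMSO alone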
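Dosing – one dose, 10 µM in 0.5% DMSO · System – CHO-CHOP cells, stable luciferase reporter of PERK-eIF2a-CHOP signalling · Input – 500 cells/well · Control set – tunicamycin 10 µg/mL final as positive, DMSO-only wells as negative · Timing – 6 h compound treatment, 37 °C · Measure – % activation vs tunicamycin · Technique – luminescence read with Steady-Glo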
UPR XBP1 act: adaptive UPR (XBP1) activation; CHO-XBP1 luciferase reporter, IRE1-XBP1 UPR activation, luminescence; percent of tunicamycin response, DMSO as zero; activation, % at 20 µM; actives 0.33% (n = 330,000); AID 463104;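 active = versus positive control, 20 µM dose yields 30% or more activation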;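 note: 100% = tunicamycin at 10 µg/mL and 0% = DMSO only wells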
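Material: IRE1-XBP1 luciferase reporter CHO line / Quantity: one thousand reporter cells per well / Buffer or medium: F12 with 10% serum / Compound: 20 µM single concentration, DMSO 1% / Times: 6 h treatment, 37 °C / Detection: Steady-Glo luciferase glow luminescence, 10 min after reagent addition / Benchmarks: tunicamycin high, DMSO low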
CHOP inh: blocks CHOP induction under ER stress; inhibition, % at 10 µM; CHO-K1 CHOP-promoter luciferase, tunicamycin-induced, 15-18 h; actives 3.8% (n = 220,000);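 active = compounds that reduced the stress-induced luciferase reporter signal by more than about 70% of percent inhibition, limit read from the data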;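 note: 0% = tunicamycin plus vehicle and 100% = wells without tunicamycin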
An asterisk follows results filed as active; / = not tested or not shown; ! = a repeat was not active.

SMILES	Lmaj promast	Dynein cargo inh	T cruzi repl	CHOP UPR activ	UPR XBP1 act	CHOP inh
CNC(=O)CSc1nc2ccccc2c(=O)n1C1CCCCC1	/	/	-10	1	-2	/
COc1cc2c(cc1NC(=O)CSc1ccccc1)oc1ccccc12	5	0.54	-10	0	0	6
Cc1cc(C(=O)Nc2cccc(C)c2C)c2ccccc2n1	/	/	-5	0	-3	/
O=C(CSc1nc2ncccc2[nH]1)Nc1ccc2c(c1)OCO2	/	2.3	-12	2	-4	-13
COc1ccc2cc(C(=O)Nc3ccc(O)cc3)sc(=O)c2c1OC	100*	-0.78	-25	1	-1	3
COc1cc(C(=O)ON=C2C3CC4CC(C3)CC2C4)cc(OC)c1OC	/	/	4	3	1	/
N#Cc1ccc(S(=O)(=O)N2CCN(C(=O)[C@@H]3CCCN3C(=O)c3cccs3)CC2)cc1	/	/	/	0	3	/
O=C(Nc1nc(-c2ccccc2)cs1)c1ccccc1NS(=O)(=O)c1ccc(F)cc1	5	0.63	-8	8	-2	62
COc1ccccc1N1CCN(CC(O)COc2cccc3ccccc23)CC1 (stereo unspecified)	5	-0.99	9	-2	-8	58
c1cnc2ccc(C(c3nnnn3C3CCCC3)N3CCN4CCCC4C3)cc2c1 (stereo unspecified)	52*	0.058	-1	-2	3	5
CCOC(=O)C1=C(c2ccccc2)OC(N)=C(C#N)C1c1ccc(Br)s1 (stereo unspecified)	9	-1.2	-5	2	-2	82*
O=c1c2ccccc2c(C=NC2CCN(Cc3ccccc3)CC2)c(O)n1Cc1ccc2c(c1)OCO2	87*	-0.53	54	0	0	6
O=c1[nH]c(=S)[nH]c2nc(-c3cccs3)cc(C(F)(F)F)c12	/	/	1	1	-1	/
C=CCn1cc(/C=N\NC(=O)c2cc3c(ccc4ccccc43)o2)c2ccccc21	100*	-0.27	-23	1	1	21
Cc1ccc2nc(-c3cc(N)cc(N)c3)oc2c1	-8	-1.7	1	-1	-2	79*
CCOC(=O)Nc1ccc2c(c1)N(C(=O)CCN1CCOCC1)c1ccccc1S2	-2	-1.1	68*!	0	1	27
CCN(CC)CCN(C)C(=O)CCc1nnc(-c2ccc(C)s2)o1	-5	0.33	57*	-2	-2	11
Cc1cc(C)c(C)c(S(=O)(=O)N(C)CCc2ccccn2)c1C	/	/	/	-2	-3	/
OCCN1CCN(CCCN2c3ccccc3Sc3ccc(Cl)cc32)CC1	96*	2.5	5	0	-5	8
Cn1c(=O)[nH]c(=O)c2c1nc(N1CCCCCC1)n2CCCSc1nc2ccccc2o1	33	-0.56	40	2	11	95*
Cc1ccc(-n2c(C)cc(C(=O)COC(=O)c3ccc[nH]c3=O)c2C)cc1	70*	1.3	-5	1	-5	34
O=C(Cn1cnc2c(NC(=O)OCc3ccccc3)ncnc21)NCCN1CCOCC1	/	/	/	1	-2	/
Cc1cccc2c1N(C(=O)CN1C(=O)c3ccccc3C1=O)C(C)(C)c1ssc(=S)c1-2	39	1.8	6	1	0	1
c1ccc(Sc2ccccc2CN2CCCC2)cc1	/	/	25	-1	2	/
C[n+]1ccc(/C=C/c2ccc(Br)cc2)cc1	86*	0.81	32	-3	-1	-19
Cc1ccc(NC(=O)[C@@H](NC(=O)c2cccc(S(=O)(=O)N3CCOCC3)c2)C(C)C)cc1C	76*	-0.18	-13	1	-1	53
COc1cc(/C=C/C(=O)NC(C)C)ccc1OCc1ccccc1	-2	0.46	-16	0	1	22
CC(NC(=O)C1CCC(CNc2c(N3CCCCC3)c(=O)c2=O)CC1)c1ccccc1 (stereo unspecified)	/	-0.64	-11	-2	0	12
